Assay results published in ChEMBL document CHEMBL1124393, “Synthesis, cytotoxicity, and antiviral activity of some acyclic analogues of the pyrrolo[2,3-d]pyrimidine nucleoside antibiotics tubercidin, toyocamycin, and sangivamycin” (J Med Chem, 1989).
pIC50: −log10 of the molar value.

Key:
[1] = (§1) Cytotoxicity was evaluated in Human neoplastic cell line (KB); format: cell-based
In short: (§2)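 KB human epidermoid oral carcinoma cells in MEM with Hanks salts and 5% FBS. Inhibition of radiolabeled precursor incorporation into DNA, RNA and protein was measured. IC50s from regression against log concentration; the three values were averaged, two to five experiments each.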

[2] = (§3) Antiviral activity of the compound was evaluated against the Herpes simplex virus type-1 in BSC-1 cells; format: functional, cell-based; details: Human alphaherpesvirus 1, BSC-1
In short: (§4)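 HSV-1 strain S-148 plaque reduction in BSC-1 monolayers (MEM with Earle's salts, 10% fetal bovine serum); inoculum about 100 PFU; compound dissolved in overlay medium. Percent inhibition regressed against log concentration to give IC50. Acyclovir or ganciclovir positive controls in every assay; assay sets rejected if control deviated >1.5 SD from its mean.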

[3] = Cytotoxicity was evaluated against the Monkey kidney cells (BSC); format: cell-based; details: Cercopithecidae
In short: (§5)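 Uninfected HFF (human diploid foreskin fibroblasts) or BSC-1 (African green monkey kidney) cells in MEM with Earle's salts and 10% FBS, within the plaque-reduction plates. Drug-induced cytopathology was scored 0 to 4+ at 35- and 60-fold magnification on the day of staining for plaque enumeration.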

[4] = Cytotoxicity was evaluated against the Human diploid cells (HFF); format: cell-based; in short: as §5
L1210 [5] = assay: In vitro cytotoxicity was evaluated against the L1210 Murine leukemic cells; format: cell-based; details: Mus musculus
In short: (§6)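 Murine L1210 cells in static suspension in Fischer's medium, growth followed over 3 days across a range of concentrations. Growth rate is the slope of log cell number versus time relative to control, from the doubling-time ratio. IC50 is the concentration reducing growth rate to 50% of control.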

Human betaherpesvirus 5 = assay: Antiviral activity of the compound was evaluated against the Human cytomegalo virus (HCMV); format: functional, organism-based
In short: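 HCMV Towne strain (plaque-purified P0 isolate), plaque reduction in HFF monolayers; inoculum about 50 PFU; compound dissolved in overlay medium. IC50 taken from linear regression of percent inhibition against log concentration. Positive controls (acyclovir, ganciclovir) in all assays; sets rejected when control deviated >1.5 SD from its mean.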

[6] = as §1; format: functional, cell-based; in short: as §2
Human alphaherpesvirus 1 = assay: as §3; format: functional, organism-based; details: Human alphaherpesvirus 1, BSC-1; in short: as §4
L1210 [7] = assay: Compound effect on the growth rate at 10e-4 M in L1210 Murine Leukemic cells; format: functional, Mus musculus
In short: (§7)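 Murine L1210 leukemia cells in static suspension culture in Fischer's medium, exposed to 10⁻⁴ M compound over 3 days. Growth rate is the ratio of control to treated population doubling time, expressed as percent of control.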

Mus musculus = organism: Mus musculus; assay: Cytotoxicity was evaluated against the L1210 Murine leukemic cells in vitro; in short: as §6
L1210 [8] = assay: (§8) Compound effect on the growth rate of L1210 murine leukemia cells at 10e-4 M concentration; format: functional, Mus musculus; in short: as §7
L1210 [9] = assay: as §8; format: functional; in short: as §7

SMILES: Nc1nc2c(ncn2COCCO)c(=O)[nH]1 [ACYCLOVIR]
- pIC50 [1]: < 4.00
- pIC50 [2]: 5.59
- pIC50 [3]: < 4.00
- pIC50 [4]: < 4.00

SMILES: NC(=O)c1cn([C@@H]2O[C@H](CO)[C@@H](O)[C@H]2O)c2ncnc(N)c12 [SANGIVAMYCIN]
- pIC50 (L1210 [5]): 8.52
- pIC50 (Human betaherpesvirus 5): 7.52
- pIC50 [6]: 6.70
- pIC50 [4]: 7.10

SMILES: Nc1ncnc2c1ccn2COC(CO)CO
- pIC50 (Human betaherpesvirus 5): < 4.00
- pIC50 (Human alphaherpesvirus 1): < 4.00
- pIC50 [3]: < 4.00
- pIC50 [4]: < 4.00

SMILES: Nc1nc2c(ncn2COC(CO)CO)c(=O)[nH]1 [GANCICLOVIR]
- pIC50 [1]: 3.00
- pIC50 [2]: 5.52
- pIC50 [3]: < 4.00
- pIC50 [4]: < 4.00

SMILES: NC(=O)c1cn(C(CO)OC(CO)CO)c2ncnc(N)c12 (stereo not given)
- pIC50 (Human betaherpesvirus 5): < 4.00
- Control (L1210 [7]): 90%
- pIC50 [2]: < 4.00
- pIC50 [3]: < 4.00
- pIC50 [4]: < 4.00

SMILES: Nc1ncnc2c1ccn2[C@@H]1O[C@H](CO)[C@@H](O)[C@H]1O [TUBERCIDIN]
- pIC50 (L1210 [5]): 7.40
- pIC50 [6]: 6.15
- pIC50 [4]: 6.52

SMILES: Nc1ncnc2c1ccn2C(CO)OC(CO)CO (stereo not given)
- pIC50 (Human betaherpesvirus 5): < 4.00
- pIC50 [6]: < 4.00
- Control (L1210 [7]): 93%
- pIC50 [2]: < 4.00
- pIC50 [3]: < 4.00
- pIC50 [4]: < 4.00

SMILES: N#Cc1cn([C@@H]2O[C@H](CO)[C@@H](O)[C@H]2O)c2ncnc(N)c12 [TOYOCAMYCIN]
- pIC50 (L1210 [5]): 8.40
- pIC50 (Human betaherpesvirus 5): 7.30
- pIC50 [6]: 7.40
- pIC50 [4]: 7.52

SMILES: N#Cc1cn(C(CO)OC(CO)CO)c2ncnc(N)c12 (stereo not given)
- pIC50 (Mus musculus): < 4.00
- pIC50 (Human betaherpesvirus 5): < 4.00
- Control (L1210 [7]): 80%
- pIC50 [2]: < 4.00
- pIC50 [3]: < 4.00
- pIC50 [4]: < 4.00

SMILES: N/C(=N\O)c1cn(COC(CO)CO)c2ncnc(N)c12
- pIC50 (L1210 [5]): < 4.00
- pIC50 (Human betaherpesvirus 5): < 4.00
- Control (L1210 [8]): 80%
- pIC50 [2]: < 4.00
- pIC50 [3]: < 4.00
- pIC50 [4]: < 4.00

SMILES: NC(=S)c1cn(COC(CO)CO)c2ncnc(N)c12
- pIC50 (L1210 [5]): < 4.00
- pIC50 [1]: < 4.00
- pIC50 (Human betaherpesvirus 5): 5.10
- pIC50 [2]: < 4.00
- Control (L1210 [9]): 71%
- pIC50 [3]: < 4.00
- pIC50 [4]: < 4.00

SMILES: NC(=O)c1cn(COC(CO)CO)c2ncnc(N)c12
- pIC50 (L1210 [5]): < 4.00
- pIC50 (Human betaherpesvirus 5): 3.84
- Control (L1210 [8]): 84%
- pIC50 [2]: < 4.00
- pIC50 [3]: < 4.00
- pIC50 [4]: < 3.49

SMILES: N#Cc1cn(COC(CO)CO)c2ncnc(N)c12
- pIC50 (L1210 [5]): < 4.00
- pIC50 (Human betaherpesvirus 5): < 3.49
- Control (L1210 [8]): 87%
- pIC50 [2]: < 4.00
- pIC50 [3]: < 4.00
- pIC50 [4]: < 3.49
